# High-throughput results from PubChem.
# In the library only some 2.1% were active in any assay of this set; here they are far more common.
# CAL PDZ FP-1 – CAL PDZ (human) peptide binding inhibition; purified CAL PDZ, TMR-peptide fluorescence polarization, 1 h; AID 602252; Q9HD26; hit rate 0.92% among 300,000; inhibition, % at 24.9 µM;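 active = mean inhibition of at least 30% with at least half of replicates also reaching 30%; inconclusive = no clear call, values can overlap the other calls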;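 also: 0% = DMSO neutral control and 100% = excess unlabeled competitor peptide PRC23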
# CAL PDZ FP-2 – inhibitors of human CAL PDZ peptide binding | purified CAL PDZ, TMR-peptide fluorescence polarization, 1 h | inhibition, % at 20 µM | hit rate 0.02% among 330,000 | AID 504414;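 active = highest replicate inhibition of at least 40%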;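 also: plate controls were DMSO neutral control wells for no effect and unlabeled competitor peptide control wells for full effect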
#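 Test system: purified CerCALP PDZ construct; Compound dosing: one concentration, 20 µM compound; Also added: TMR-labelled reporter peptide T*-PRC34 bound in PDZ groove; Read-out: inhibition from polarization loss; Controls: unlabelled peptide and DMSO controls; Signal: FP readout, S and P plane fluorescence; Incubation: 1 h at RT.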
# SR-BI uptake up – enhances SR-BI lipid uptake from DiI-HDL. activation, % at 12.5 µM. hit rate 0.096% among 320,000. AID 504775. CHO ldlA[mSR-BI] cells, DiI-HDL uptake fluorescence, 3 h; 100 = double the neutral-control signal;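 active = mean replicate activation of at least 60% and every replicate at or above 60%; inconclusive = mean or all-replicate condition met, but not both; inactive = mean below 60% and not all replicates reaching 60%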;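 also: 0% = median plate neutral-control signal and 100% = twice that signal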
#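 Assay system: LDL receptor-deficient CHO ldlA cells overexpressing murine SR-BI / Medium: BSA-supplemented, HEPES-buffered Ham's F12, pH 7.4 / Probe or stimulus: DiI-labelled HDL at 10 µg/mL final / Timing: compound with DiI-HDL co-incubation, 3 h at 37 °C / Technique: bottom-read cell fluorescence after medium removal, ex 550/em 595 nm / Measure: HDL uptake via cellular fluorescence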
# ARNT TACC3 PPI – disrupts binding between human ARNT and TACC3. Q9Y6A5. AlphaScreen His-ARNT PAS-B/GST-TACC3 binding, luminescence; TACC3 fragment carries E629A point mutation. inhibition, % at 9.99 µM. hit rate 0.66% among 390,000;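 active = mean inhibition of replicates at least 50% and at least half of replicates each reaching 50%; inconclusive = half or more replicates reach 50% but mean below 50%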;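 also: 0% = complete ARNT plus TACC3 wells and 100% = ARNT alone without TACC3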
# miR122 inh – blocks miR-122 activity in Huh7 sensor cells. Huh7 miR-122 Renilla luciferase sensor, 48 h; neutral wells = 0, positive control = 100. activation (reporter increase), % at 12.5 µM. hit rate 0.3% among 340,000;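 active = mean replicate activation score at least 90 and every replicate individually at or above 90; inconclusive = only one of the two criteria met; inactive = neither criterion met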;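 also: higher luciferase means less miR-122 activity so hits act as miR-122 inhibitors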
# SR-BI DiI inh – blocks mouse SR-BI lipid uptake from DiI-HDL; Q61009; ldlA[mSR-BI] CHO cells, DiI-HDL uptake fluorescence, 3 h; inhibition, % at 12.5 µM; hit rate 0.96% among 320,000; AID 488896;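 active = mean replicate inhibition of at least 70% and a set share of replicates each scoring 70 or more; inconclusive = meets just one of the two criteria; inactive = fails both criteria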;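 also: 0% = median of neutral control wells and 100% = median of positive control wells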
# Target sequence (Q61009 whole entry, looked up): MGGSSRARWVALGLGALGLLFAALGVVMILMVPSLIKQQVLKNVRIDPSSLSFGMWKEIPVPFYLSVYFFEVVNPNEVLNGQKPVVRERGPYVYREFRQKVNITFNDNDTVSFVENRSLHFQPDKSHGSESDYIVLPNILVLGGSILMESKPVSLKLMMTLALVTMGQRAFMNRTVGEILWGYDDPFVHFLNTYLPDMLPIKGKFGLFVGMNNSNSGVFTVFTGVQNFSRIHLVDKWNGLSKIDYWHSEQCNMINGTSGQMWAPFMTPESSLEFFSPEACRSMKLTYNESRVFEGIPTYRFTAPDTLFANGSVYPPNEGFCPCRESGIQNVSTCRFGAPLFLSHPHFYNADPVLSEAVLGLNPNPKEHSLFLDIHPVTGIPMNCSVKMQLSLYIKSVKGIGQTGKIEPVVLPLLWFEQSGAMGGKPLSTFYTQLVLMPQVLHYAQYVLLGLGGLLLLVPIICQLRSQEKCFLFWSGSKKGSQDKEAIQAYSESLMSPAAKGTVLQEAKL
# Numbers without * were called inactive; ? = inconclusive; nt = not tested or not shown; + = active, no number; ! = not active in a repeat; [ ] = dose if it differs, or a comment.
SMILES,CAL PDZ FP-1,CAL PDZ FP-2,SR-BI uptake up,ARNT TACC3 PPI,miR122 inh,SR-BI DiI inh
CCC1Oc2ccc(C)cc2N(CC(=O)NCCCN2CCCC2)C1=O (stereo not drawn),36*,0,-3,nt,3,3
Cc1c(Nc2c3ccccc3nc3ccccc23)c(=O)n(-c2ccccc2)n1C,-3,1,6,-8,nt,-6
Cc1cccc(-c2cc3nc(-c4ccccc4)cc(N4CCC5(CC4)OCCO5)n3n2)c1,-5,-1,-83,-9,2,83*
COCCNC(=O)C[C@@H]1CC[C@H]2[C@H](COc3ccc(NC(=O)c4cnccn4)cc3C(=O)N2C)O1,nt,nt,nt,2,-2[16.7 µM],nt
Cc1c(C(=O)Nc2ccc(Nc3ccccc3)cc2)cccc1[N+](=O)[O-],nt,1,-63,6,-1,63
CCn1cc(CN2CCCC(C(=O)Nc3cccc(-c4cc5ccccc5[nH]4)c3)C2)cn1 (stereo not drawn),51*,2,-46,10,-9,46
COc1cc(/C=C2\CC/C(=C\c3cc(OC)c(O)c(OC)c3)C2=O)cc(OC)c1O,-2,1,-49,7,nt,49
O=C(N/N=C/c1ccccc1O)c1cc[n+]([O-])cc1,-1,1,4,63*,6,-4
CCCCN(CC)CCCNC(=O)c1cn(C)c(=O)c2c1c1ccccc1n2C,37*,nt,24,-11,nt,-24
C=CCOC(=O)C1=C(C)NC(=S)NC1/C=C/c1ccccc1 (stereo not drawn),0,0,-82,21,2,82*
COCC(=O)Nc1ccc2c(c1)OC[C@H](C)N(C(=O)c1ccccc1)C[C@@H](C)[C@@H](OC)CN(C)C2=O,nt,nt,nt,26,-12[16.7 µM],nt
C[C@@H]1CN([C@@H](C)CO)C(=O)Cc2cc(NC(=O)c3ccncc3)ccc2O[C@@H]1CN(C)C(=O)Nc1ccccc1,nt,nt,nt,nt,-6[16.7 µM],nt
CCCC(=O)Nc1ccc2c(c1)C(=O)N(C)C[C@H](OC)[C@H](C)CN(Cc1ccncc1)[C@H](C)CO2,nt,nt,nt,nt,9[16.7 µM],nt
COc1ccccc1NC(=S)Nc1cccc2cnccc12,8,0,-8,76*,nt,8
CCC(=O)N[C@@H]1C=C[C@@H](CC(=O)NCc2ccccc2F)O[C@H]1CO,nt,nt,nt,-19,2[16.7 µM],nt
Cc1cc(NC(=O)CSc2nnc3ccccn23)no1,78*,-1,12,-8,nt,-12
O=C(O)/C=C/C(=O)Nc1ccc2c(c1)C(=O)c1ccccc1C2=O,98*,0,10,48*,nt,-10
CN1CCN(S(=O)(=O)c2cccc(C(=O)Nc3cc(C(N)=O)cc(C(N)=O)c3)c2)CC1,-5,1,2,40,4,-2
O=C(Nc1ccc(F)cc1)N1C[C@@H]2[C@H](c3ccccc31)[C@H](CO)N2Cc1cocn1,nt,nt,nt,30,-3[16.7 µM],nt
Cc1ccccc1NC(=O)Cn1nc(C)c2ccccc2c1=O,35*,0,-3,1,0,3
COc1ccc(C(CC(=O)O)NC(=O)Cc2ccccc2)cc1OC (stereo not drawn),-3,-1,25,-8,-5,-25
O=C1CSC(c2ccccc2)N1c1ccc(-c2ccccc2)cc1 (stereo not drawn),nt,nt,nt,2,nt,nt
Cc1c(-c2ccccc2)nc2ccccc2c1C(=O)Oc1ccc([N+](=O)[O-])cc1,-2,-2,-88,11,8,88*
Cc1ccc(-c2ccc3c(c2)O[C@@H](CN(C)C)[C@H](C)CN([C@H](C)CO)S3(=O)=O)cc1,nt,nt,nt,7,-3[16.7 µM],nt
CCN(CC)C(=O)CC(c1ccc(N(C)C)cc1)c1c(OC)cc(OC)c2c(-c3ccccc3)cc(=O)oc12 (stereo not drawn),1,0,12,13,99*,-12
SMILES,CAL PDZ FP-1,CAL PDZ FP-2,SR-BI uptake up,ARNT TACC3 PPI,miR122 inh,SR-BI DiI inh
COc1ccc(CN(C)C[C@H]2OCCCC[C@@H](C)Oc3ccc(NC(=O)Nc4cccc5ccccc45)cc3C(=O)N([C@@H](C)CO)C[C@@H]2C)cc1,nt,nt,nt,22,-13[16.7 µM],nt
C[C@H](CO)N1C[C@H](C)[C@@H](CN(C)C(=O)Nc2ccc(F)cc2)Oc2c(NC(=O)c3cnccn3)cccc2C1=O,nt,nt,nt,-1,-1[16.7 µM],nt
COc1ccccc1C(=O)NNC(=O)c1ccc(NC(=O)C(C)C)cc1,66*,-2,-11,-3,nt,11
Cc1cccc(NC(=S)NNC(=O)Cc2ccccc2)c1,-1,-2,211*,-8,0,-211
O=C(O)c1cccc(Cn2c(Cl)c(/C=N/NC(=O)c3ccc(O)cc3)sc2=O)c1,-5,-3,nt,41*,-3,nt
Cc1[nH]c2ccccc2c1/C=N/Nc1nc(Nc2ccccc2)nc(N2CCOCC2)n1,-3,-2,-130,6,42,130*
C[C@@H]1CN([C@@H](C)CO)C(=O)c2cc(C#Cc3cccc(F)c3)cnc2O[C@H]1CN(C)Cc1ccccn1,nt,nt,nt,-10,-3[16.7 µM],nt
O=C(CSc1nc2c(sc3ccccc32)c(=O)n1Cc1ccco1)NCC1CCCO1 (stereo not drawn),-5,-1,-25,-11,-1,25
COc1ccc(N(CC(=O)NC2CCCC2)C(=O)Cn2nnc(-c3ccc(C)cc3)n2)cc1OC,nt,-2,-29,21,4,29
C[C@@H]1CCCCO[C@@H](CN(C)C(=O)Cc2ccccc2)[C@H](C)CN([C@@H](C)CO)C(=O)c2cc(NC(=O)Nc3ccccc3)ccc2O1,nt,nt,nt,-1,-5[16.7 µM],nt
CCN(CC)c1ccc(NC(=O)COc2ccccc2C#N)cc1S(=O)(=O)Nc1ccccc1OC,-2,-2,-51,-4,288*,51
CC1=C([C@H](O)CCc2ccccc2)[C@H](CO)n2c(=O)n(-c3ccccc3)c(=O)n2C1,nt,nt,nt,-1,nt,nt
CCOC(=O)CNS(=O)(=O)c1cc(-c2nnc(Nc3ccc4c(c3)OCO4)c3ccccc23)ccc1C,-4,0,-49,-63,106*,49
O=C(Nc1ccc(Cl)cc1)[C@@H]1[C@@H]2C(=O)N(c3cccc(F)c3)C(=O)[C@@H]2[C@H]2C=CC=NN21,6,-1,-16,6,nt,16
Cc1ccc(S(=O)(=O)N2CCN(S(=O)(=O)N(C)C)CC2)cc1,-4,nt,-11,19,-5,11
CO[C@H]1CN(C)C(=O)c2cc(NC(=O)C3CCCC3)ccc2OC[C@@H](C)N(C)C[C@H]1C,nt,nt,nt,-14,3[16.7 µM],nt
O=C(N/N=C\c1c(O)ccc2ccccc12)c1cncc(Br)c1,-3,-2,-143,15,nt,143*
CNC(=O)C[C@H]1CC[C@@H]2[C@H](COc3ccc(NC(=O)Nc4c(C)noc4C)cc3C(=O)N2C)O1,nt,nt,nt,-11,21[16.7 µM],nt
COc1cc2c(cc1OC)C(c1cc3ccc(C)cc3[nH]c1=O)N(C(=O)c1ccco1)CC2 (stereo not drawn),41*,-2,4,nt,-4,-4
O=C(c1cccc(C(=O)N2CCN(Cc3ccccc3)CC2)c1)N1CCN(Cc2ccccc2)CC1,-2,-1,14,-2,-7,-14
COc1ccc(NS(=O)(=O)c2cc(-c3cnc(C4CC4)o3)ccc2C)cc1,-17,-3,-8,2,293*,8
